Here are results for 9 molecules from ChEMBL document CHEMBL4346736, “Anti-proliferative activity and structure-activity relationship of honokiol derivatives” (Bioorg Med Chem, 2019).

For data set [1], the system named is A549. The experiment in a line: Antiproliferative activity against human A549 cells by MTT assay. It counts as functional, cell-based. A digest of the protocol: (§1)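 Cells from the Institute of Cell Biology, CAS (Shanghai), grown in RPMI-1640 with 10% FBS and 100 U/mL penicillin-streptomycin at 37 °C under 5% CO2. Cells were exposed to compounds for 48 h, and viability was read by MTT (or MTS). IC50, the concentration giving 50% inhibition, was calculated by the Logit method. Data are representative of 3 independent experiments.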
A general note: Tetrazolium dyes change colour on reduction, which living cells bring about.

Data set [2] relates to K562. The experiment in a line: Antiproliferative activity against human K562 cells by MTT assay. It counts as functional, cell-based. The procedure, abridged: as §1
Data set [3] in a line: Antiproliferative activity against human SPCA1 cells by MTT assay. It counts as functional, cell-based.
The nature of data set [4]: Partition coefficient, log P of the compound. It counts as physicochemical. As to conditions: octanol/water.
Data set [5] deals with HepG2. As to the kind of experiment: Antiproliferative activity against human HepG2 cells after 24 hrs by MTT assay. It counts as functional, cell-based. To be noted: HepG2, 24 h.
For data set [6], the system named is A549. As to the kind of experiment: Antiproliferative activity against human A549 cells after 24 hrs by MTT assay. As to conditions: A549, 24 h. It counts as functional, cell-based.
Data set [7] concerns K562. As to the kind of experiment: Antiproliferative activity against human K562 cells after 24 hrs by MTT assay. It counts as functional, cell-based. To be noted: K562, 24 h.
Data set [8] can be described thus: Antiproliferative activity against […] cells after 24 hrs by MTT assay. It counts as functional, cell-based. As to conditions: LL/2, 24 h.
For data set [9], the system named is A2780. As to the kind of experiment: Antiproliferative activity against human A2780 cells after 24 hrs by MTT assay. As to conditions: A2780, 24 h. It counts as functional, cell-based.
A short description of data set [10]: Antiproliferative activity against human SPCA1 cells after 24 hrs by MTT assay. It counts as functional, cell-based. To be noted: SPCA1, 24 h.
Data set [11] relates to HepG2. As to the kind of experiment: Antiproliferative activity against human HepG2 cells after 72 hrs by MTT assay. It counts as functional, cell-based. To be noted: HepG2, 72 h.
The subject of data set [12] is HCT-116. As to the kind of experiment: Antiproliferative activity against human HCT116 cells after 72 hrs by MTT assay. It counts as functional, cell-based. As to conditions: HCT-116, 72 h.
Data set [13] relates to NCI-H1975. As to the kind of experiment: Antiproliferative activity against human NCI-H1975 cells after 72 hrs by MTT assay. To be noted: NCI-H1975, 72 h. It counts as functional, cell-based.
Data set [14] concerns K562. As to the kind of experiment: Antiproliferative activity against human K562 cells after 48 hrs by MTT assay. It counts as functional, cell-based. As to conditions: K562, 48 h. The procedure, abridged: as §1
Data set [15] concerns A549. As to the kind of experiment: Antiproliferative activity against human A549 cells after 48 hrs by MTT assay. It counts as functional, cell-based. To be noted: A549, 48 h. A digest of the protocol:
as §1

Data set [16] relates to HepG2. The experiment in a line: Antiproliferative activity against human HepG2 cells after 48 hrs by MTT assay. It counts as functional, cell-based. To be noted: HepG2, 48 h. The procedure, abridged:
as §1

For data set [17], the system named is HUVEC. As to the kind of experiment: Antiproliferative activity against human HUVEC cells after 48 hrs by MTT assay. It counts as cell-based. A digest of the protocol: as §1
A short description of data set [18]: Selectivity index, ratio of IC50 for HUVEC to IC50 for human K562 cells. It counts as toxicity. To be noted: HUVEC versus K562 cells, read-out: Ratio IC50. The procedure, abridged: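 K562 tumor cells and HUVEC grown in RPMI-1640 with 10% FBS and penicillin-streptomycin at 37 °C under 5% CO2. Viability was read by MTT or MTS assay, with tumor cells exposed to compounds for 48 h. IC50 values came from the Logit method across 3 independent experiments. The index is HUVEC IC50 divided by K562 IC50.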

Data set [19] is described as follows: Antiproliferative activity against mouse C26 cells. It counts as functional, cell-based.
For data set [20], the system named is HeLa. The experiment in a line: Antiproliferative activity against human HeLa cells. It counts as functional, cell-based.

Molecules are shown by their SMILES.

What is called IC50 is the concentration that inhibits the measured activity by half. One may read the logP as a log measure of how a compound divides between an organic and an aqueous phase. As for `C=CCc1cc(C=O)c(O)c(-c2cc(C=O)c(O)c(CC=C)c2)c1`, the half-maximal inhibitory concentration (IC50) in data set [1] was more than 77.6 µM; in data set [2], 32.6 µM; in data set [3], 31.4 µM. In data set [4], this molecule had a logP of 4.23.

`C=CCc1ccc(O)c(-c2cc(C=O)c(O)c(CC=C)c2)c1`: the IC50 in data set [5] was determined as 20.2 µM; in data set [6], 34.1 µM; in data set [7], 11.6 µM; in data set [8], 31.3 µM; in data set [9], 17.8 µM; in data set [10] it was 37.3 µM. Further, the IC50 came to 49 µM in data set [1], 19.7 µM in data set [2] and 22.8 µM in data set [3]. The logP in data set [4] came to 4.51.

In the case of `C=CCc1cc(C=O)c(O)c(-c2ccc(O)c(CC=C)c2)c1`, the IC50 in [1] is more than 85 µM; in [2] it was 54.6 µM. In data set [4], this molecule came in with a lipophilicity (logP) of 4.72.

Take `C=CCc1ccc(O)c(-c2ccc(O)c(CC(O)COC)c2)c1` (configuration not stated): the IC50 in data set [11], in data set [12] and in data set [13] was more than 40 µM throughout. The molecule also returned a logP in data set [4] of 3.7.

Regarding `C=CCc1ccc(O)c(-c2ccc(O)c(/C=C\C)c2)c1`, the figures for the IC50 in [11], in data set [12] and in data set [13] were 31.6 µM, 19.9 µM and 39.8 µM, respectively. In [4], the logP was determined as 5.1.

As to `C=CCc1ccc(O)c(-c2ccc(O)c(CC(CO)OC)c2)c1` (configuration not stated), the IC50 in [11], in data set [12] and in data set [13] was more than 40 µM in each case. This molecule had a logP in data set [4] of 3.7.

As to `C=CCc1cc(NC(=O)C=C)c(O)c(-c2cc(CC=C)c(O)c(NC(=O)C=C)c2)c1`, the IC50 stood at 5.04 µM in data set [14], 16.6 µM in data set [15], 19.1 µM in [16] and 57.8 µM in [17]. Moreover, in [18], the selectivity ratio came out at 11.5. Besides, in data set [4], the log partition coefficient (logP) was 4.3.

Take `C=CCc1cc2c(c(-c3cc(CC=C)c4c(c3)NC(=O)CO4)c1)OCC(=O)N2`: the IC50 stood at 7.08 µM in data set [14], 37 µM in data set [15], 27.4 µM in data set [16] and 82.1 µM in [17]. For the same molecule, the selectivity ratio in [18] came out at 11.6. The molecule also registered a logP in [4] of 3.29.

Consider `C=CCc1ccc(O)c(-c2ccc(O)c(CC=C)c2)c1` [HONOKIOL], for which the IC50 in data set [14] came to 23.9 µM; in [16], 34.3 µM; in data set [11], 33.9 µM; in data set [12], 19.1 µM; in data set [5], 32.9 µM; in data set [6] it was 34.1 µM. Also, the 50% inhibitory concentration (IC50) in data set [7] turned out to be 22.1 µM; in data set [8], 65.3 µM; in data set [10], 37.3 µM; in [1] it was 29.7 µM; in [2] it was 28.4 µM; in data set [3], 41.3 µM. Besides, the IC50 amounted to 65.1 µM in data set [19] and 62 µM in data set [20]. The selectivity ratio in [18] was 2.2. The molecule also showed a log partition coefficient (logP) in [4] of 5.
